Laboratory results taken from ChEMBL document CHEMBL4007483, “Design, synthesis and potent cytotoxic activity of novel 7-(N-[(substituted-sulfonyl)piperazinyl]-methyl)-camptothecin derivatives” (Bioorg Med Chem Lett, 2017).
pIC50: −log10 of the molar value.

Key:
Type in all cases: functional, cell-based
[1] = tested on: KB; test: Cytotoxicity against human KB cells after 72 hrs by sulforhodamine B assay
Summary of the method: (§1)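 Cells seeded at 3–5 × 10^3 per well in RPMI-1640 with 10% FBS containing graded sample concentrations, exposed 72 h. Attached cells fixed with cold 50% trichloroacetic acid 30 min, stained with 0.04% SRB 30 min. Bound dye solubilized in 10 mM Tris-base, absorbance read at 515 nm; IC50 from concentration series.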

[2] = tested on: MCF7; test: Cytotoxicity against human MCF7 cells after 72 hrs by sulforhodamine B assay; conditions: MCF7, 72 h; summary of the method: as §1
[3] = Cytotoxicity against human KBVIN cells after 72 hrs by sulforhodamine B assay; summary of the method: as §1
[4] = tested on: A549; test: Cytotoxicity against human A549 cells after 72 hrs by sulforhodamine B assay; conditions: A549, 72 h; summary of the method: as §1
[5] = tested on: MDA-MB-231; test: Cytotoxicity against human MDA-MB-231 cells after 72 hrs by sulforhodamine B assay; conditions: MDA-MB-231, 72 h; summary of the method: as §1

Molecule `CC[C@@]1(O)C(=O)OCc2c1cc1n(c2=O)Cc2c-1nc1ccccc1c2CN1CCN(S(=O)(=O)c2ccc(OC)cc2)CC1` has a pIC50 [1] of 7.68, a pIC50 [2] of 7.15 and a pIC50 [3] of 6.85. It also gave a pIC50 [4] of 8.27 and a pIC50 [5] of 6.91.

Work on `CC[C@@]1(O)C(=O)OCc2c1cc1n(c2=O)Cc2c-1nc1ccccc1c2CN1CCN(S(=O)(=O)N(C)C)CC1` yielded a pIC50 [1] of 7.10, a pIC50 [2] of 7.15 and a pIC50 [3] of 6.85. The pIC50 [4] was 8.14 and the pIC50 [5] was 6.47.

Work on `CC[C@@]1(O)C(=O)OCc2c1cc1n(c2=O)Cc2c-1nc1ccccc1c2CN1CCN(S(=O)(=O)c2ccc(C)cc2)CC1` yielded a pIC50 [1] of 7.07, a pIC50 [2] of 7.74 and a pIC50 [3] of 7.46. It also gave a pIC50 [4] of 9.05 and a pIC50 [5] of 7.07.

With `CC[C@@]1(O)C(=O)OCc2c1cc1n(c2=O)Cc2c-1nc1ccccc1c2CN1CCN(S(=O)(=O)c2cccnc2)CC1` the pIC50 [1] was 7.17, the pIC50 [2] was 7.21 and the pIC50 [3] was 6.49. The pIC50 [4] was 7.66 and the pIC50 [5] was 6.97.

`CC[C@@]1(O)C(=O)OCc2c1cc1n(c2=O)Cc2c-1nc1ccccc1c2CN1CCN(S(=O)(=O)Cc2ccccc2)CC1` showed a pIC50 [1] of 6.71, a pIC50 [2] of 6.44 and a pIC50 [3] of 6.38. It also gave a pIC50 [4] of 7.56 and a pIC50 [5] of 6.26.

`CC[C@@]1(O)C(=O)OCc2c1cc1n(c2=O)Cc2c-1nc1ccccc1c2CN1CCN(S(=O)(=O)c2cc(OC)cc(OC)c2)CC1` gave a pIC50 [1] of 8.54, a pIC50 [2] of 7.47 and a pIC50 [3] of 8.92. It also gave a pIC50 [4] of 8.85 and a pIC50 [5] of 8.19.

Work on `CC[C@@]1(O)C(=O)OCc2c1cc1n(c2=O)Cc2c-1nc1ccccc1c2CN1CCN(S(=O)(=O)c2ccc(C(C)C)cc2)CC1` yielded a pIC50 [1] of 7.80, a pIC50 [2] of 7.17 and a pIC50 [3] of 7.09. It also gave a pIC50 [4] of 8.36 and a pIC50 [5] of 6.91.

In the case of `CC[C@@]1(O)C(=O)OCc2c1cc1n(c2=O)Cc2c-1nc1ccccc1c2CN1CCN(S(=O)(=O)c2ccc3ccccc3c2)CC1`, the pIC50 [1] was 7.35, the pIC50 [2] was 7.09 and the pIC50 [3] was 6.78. It also gave a pIC50 [4] of 7.89 and a pIC50 [5] of 6.95.

Molecule `CC[C@@]1(O)C(=O)OCc2c1cc1n(c2=O)Cc2c-1nc1ccccc1c2CN1CCN(S(=O)(=O)c2ccc(F)cc2)CC1` has a pIC50 [1] of 7.12, a pIC50 [2] of 7.42 and a pIC50 [3] of 7.59. The pIC50 [4] was 9.30 and the pIC50 [5] was 7.20.

Molecule `CC[C@@]1(O)C(=O)OCc2c1cc1n(c2=O)Cc2c-1nc1ccccc1c2CN1CCN(S(=O)(=O)c2ccccc2)CC1` has a pIC50 [1] of 8.70, a pIC50 [2] of 8.31 and a pIC50 [3] of 7.15. For the same molecule, the pIC50 [4] was 9.60 and the pIC50 [5] was 7.33.

Work on `CC[C@@]1(O)C(=O)OCc2c1cc1n(c2=O)Cc2c-1nc1ccccc1c2CN1CCN(S(=O)(=O)c2cccs2)CC1` yielded a pIC50 [1] of 7.15, a pIC50 [2] of 8.10 and a pIC50 [3] of 7.24. For the same molecule, the pIC50 [4] was 9.68 and the pIC50 [5] was 7.52.

Work on `CCCCS(=O)(=O)N1CCN(Cc2c3c(nc4ccccc24)-c2cc4c(c(=O)n2C3)COC(=O)[C@]4(O)CC)CC1` yielded a pIC50 [1] of 8.07, a pIC50 [2] of 7.13 and a pIC50 [3] of 6.69. The pIC50 [4] was 8.40 and the pIC50 [5] was 6.87.

For `CCc1ccc(S(=O)(=O)N2CCN(Cc3c4c(nc5ccccc35)-c3cc5c(c(=O)n3C4)COC(=O)[C@]5(O)CC)CC2)cc1`, the pIC50 [1] was 7.96, the pIC50 [2] was 7.21 and the pIC50 [3] was 6.90. The pIC50 [4] was 9.19 and the pIC50 [5] was 6.98.

`CC[C@@]1(O)C(=O)OCc2c1cc1n(c2=O)Cc2c-1nc1ccccc1c2CN1CCN(S(=O)(=O)c2cc(F)cc(F)c2)CC1` gave a pIC50 [1] of 7.68, a pIC50 [2] of 7.25 and a pIC50 [3] of 6.58. The pIC50 [4] was 9.15 and the pIC50 [5] was 7.08.

Work on `CC[C@@]1(O)C(=O)OCc2c1cc1n(c2=O)Cc2c-1nc1ccccc1c2CN1CCN(S(=O)(=O)c2ccc([N+](=O)[O-])cc2)CC1` yielded a pIC50 [1] of 7.26, a pIC50 [2] of 7.02 and a pIC50 [3] of 6.32. The pIC50 [4] was 7.53 and the pIC50 [5] was 6.46.

Molecule `CC[C@@]1(O)C(=O)OCc2c1cc1n(c2=O)Cc2c-1nc1ccccc1c2CN1CCN(S(=O)(=O)c2ccc(Cl)cc2)CC1` has a pIC50 [1] of 7.01, a pIC50 [2] of 7.46 and a pIC50 [3] of 7.69. It also gave a pIC50 [4] of 8.16 and a pIC50 [5] of 7.12.

`CC[C@@]1(O)C(=O)OCc2c1cc1n(c2=O)Cc2cc3ccccc3nc2-1` [CAMPTOTHECIN] gave a pIC50 [1] of 7.30, a pIC50 [2] of 7.06 and a pIC50 [3] of 7.80. For the same molecule, the pIC50 [4] was 8.06 and the pIC50 [5] was 6.51.

`CCc1c2c(nc3ccc(OC(=O)N4CCC(N5CCCCC5)CC4)cc13)-c1cc3c(c(=O)n1C2)COC(=O)[C@]3(O)CC` [IRINOTECAN] showed a pIC50 [3] of under 4.70.

With `CC[C@@]1(O)C(=O)OCc2c1cc1n(c2=O)Cc2cc3c(CN(C)C)c(O)ccc3nc2-1` [TOPOTECAN] the pIC50 [3] was 6.54.
